In the library only some 2.1% were active in any assay of this set; here they are far more common.
Yeast lifespan up: yeast lifespan extension; 0.68% of 130,000 active; S. cerevisiae growth with nicotinamide, OD615; deaD strain in restrictive glucose medium; inhibition of the nicotinamide effect, % at 10 µM; AID 775;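 active = inhibition above a set limit, placed 3 SD over the median of all compounds, cut at about 26% in these data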;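 note: 0% = nicotinamide-treated wells and 100% = cells grown without nicotinamide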
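Assay system: engineered S. cerevisiae DeaD replicative-lifespan strain, galactose-grown log-phase cells; Buffer or medium: CSMM-D glucose medium, restrictive; Probe or stimulus: nicotinamide 1.5 mM; Compound: single dose 10 µM compound, 0.25% DMSO; Schedule: 4 h preincubation then 48 h treatment at 30 °C; Technique: OD615 measurement.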
SDO1 yeast rescue: compounds rescuing growth of sdo1-depleted yeast, bone marrow failure model. 0.21% of 140,000 active. AID 817. S. cerevisiae sdo1-depleted JHY4D growth rescue, OD600 30 h; stronger effect = higher value; pdr5 snq2 efflux-pump mutant strain. z-score at 10 µM;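 active = z-score above 3 at both the 24 hr and the 30 hr optical density reads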;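 note: z-score against mean and SD of all compound wells on the same plate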
BB579 growth dn: reduces growth of yeast BB579 in restrictive medium; S. cerevisiae BB579 growth, OD615, 48 h; 0.51% of 140,000 active; inhibition, % at 10 µM;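 active = inhibition above a set limit, 3 SD over the mean compound inhibition, cut at about 44% in these data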
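Test system: S. cerevisiae DeaD strain BB579 yeast; Medium: restrictive CSMM-D medium; Compound: one dose, 10 µM compound with 0.25% DMSO; Incubation: 4 h cell preincubation, 48 h compound exposure, 30 °C humidified; Signal: OD at 615 nm; Benchmarks: amphotericin B at 10 µg/mL as positive control.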
Phagocytosis inh: blocks phagocytosis by macrophages. 0.07% of 110,000 active. J774A.1 macrophage IgG-bead phagocytosis, imaging. inhibition, % at 5 µM;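 active = inhibition above the mean of the plate negative controls plus 5 SD, cut at about 13% in these data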;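 note: phagocytic index as fraction of beads internalized from green versus red external bead signal; plate controls were DMSO negative control for no effect and cytochalasin-D positive control for full effect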
MRP reversal: compounds reversing MRP-mediated drug resistance; 0.04% of 85,000 active; differential viability (reversal), % at 10 µM; H69AR cells + 2 uM doxorubicin, CellTiter-Glo, 72 h; AID 602;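 active = viability drop by adding the cancer drug above about 55%, with treated viability meeting a 40% cutoff, limit read from the data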;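 note: viability without doxorubicin minus viability with 2 µM doxorubicin for each compound; larger differential means the compound sensitizes cells more to doxorubicin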
MRP1 act: MRP-1 activation; H69AR cells + doxorubicin, viability rescue, CellTiter-Glo; viability increase, % at 10 µM; 0.61% of 140,000 active; AID 799;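 active = viability gain under doxorubicin at or above a set limit, the compound median plus 3 SD, cut at about 4.7% in these data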;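 note: MRP-1 overexpressing cells given doxorubicin 25 µM after compound pretreatment; 18-22 h compound pretreatment then 72 h with doxorubicin before readout; 0% = doxorubicin-only wells and 100% = vehicle-treated cells without doxorubicin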
The depositor's hits bear a star; · = no result given.

SMILES	Yeast lifespan up	SDO1 yeast rescue	BB579 growth dn	Phagocytosis inh	MRP reversal	MRP1 act
C=CCc1c(C)nc(-c2ccccc2)nc1Nc1ccc(O)cc1	-3.0	-1.51	-39.3	-10.9	·	-4.3
CCc1cc2c(=O)c(Oc3ccccc3)c(C)oc2cc1O	69.2*	-1.81	-42.5	-0.9	-3.7	-0.6
CCNc1ccc(C(=O)OCC(=O)NCc2ccc(C)cc2)cc1[N+](=O)[O-]	-2.3	-0.14	-54.7	-9.2	·	-0.3
CCOC(=O)N1CCC(NC(=O)C2CCN(S(=O)(=O)c3cccs3)CC2)CC1	-6.4	0.4	-31.1	43.7*	11.9	-0.8
CCN(CCO)C(=O)C12CCC(C)(C(=O)C1)C2(C)C (configuration not stated)	68.0*	0.37	-1.1	-2.2	-15.1	-0.1
CCCn1c(=O)c(C(=O)NNS(=O)(=O)c2ccc(Cl)cc2)c(O)c2ccccc21	27.1*	-1.85	-15.3	-6.6	·	-3.0
COC(=O)c1cnn(-c2nc(OC)cc(OC)n2)c1C	-5.1	1.55	-4.9	-2.9	·	-0.8
CCOc1ccc(NC(=O)c2cnsn2)cc1	-9.6	0.14	-23.6	1.5	-13.1	0.8
O=C(N/N=C/c1cccc(F)c1)c1c(O)c2c([nH]c1=O)CCCC2	1.6	-1.79	-17.9	-6.0	·	-1.3
CC(=O)n1nc2nc(C)cc(C)c2c1N	8.2	0.46	-28.5	-2.0	-3.3	-0.4
CN1CCN(C(=O)c2sc(=S)n(-c3ccccc3)c2N)CC1	-2.6	-0.49	-38.9	-1.3	10.6	-1.6
N#CCSc1nc2cc(C(=O)N3CCC(C(N)=O)CC3)ccc2c2nc3ccccc3n12	-6.2	-0.37	3.8	-0.5	-21.5	6.1*
COc1ccc(S(=O)(=O)NCCC(=O)NCc2ccccc2)cc1	-3.6	0.88	-17.6	-2.7	12.9	-1.2
CC12CN3CC(C)(CN(C1)C3c1cc(Br)ccc1O)C2=O (configuration not stated)	8.6	-0.92	-20.2	-1.9	14.8	0.5
C[C@@H](C(=O)Nc1ccc2ccccc2c1)[C@H]1C[C@]1(C)[C@H](NC(=O)c1cccnc1)c1ccccc1	8.8	7.24*	-52.9	·	·	-4.1
CC(=O)/C(C#N)=C1\NC(=O)C(Cc2ccc(C)c(C)c2)S1 (configuration not stated)	20.1	0.23	-3.6	-2.6	10.6	8.8*
CC(=O)N1N=C(c2ccc(Cl)cc2)OC1(C)C	23.4	1.98	48.3*	-10.6	·	-0.7
CNC(=S)N1N=C(c2ccc(Br)cc2)CC1c1ccc(Br)cc1 (configuration not stated)	-14.4	-1.09	-49.8	-0.2	·	-1.4
COC(=O)c1[nH]c2cc(OC)c(OC)cc2c1NC(=O)c1cccc(OC)c1	-4.8	-0.89	-67.0	-0.1	4.2	-1.4
CC(C)(C)C1=CC(=Nc2ccccc2N)C=C(C(C)(C)C)C1=O	3.9	1.16	-30.5	·	·	-0.8
CCOC(=O)C1=C(C)N=c2s/c(=C\c3ccc(OC(C)=O)c(OCC)c3)c(=O)n2C1/C=C/c1ccccc1 (configuration not stated)	-7.1	0.06	-11.8	3.9	·	-1.9
CCN(CC)N=Nc1[nH]nc2nc(C)cc(C)c12	-25.3	0.24	78.5*	-2.4	·	-3.4
CCCc1cc(-c2n[nH]c(=S)n2C(C)c2ccccc2)cs1 (configuration not stated)	12.2	-1.8	50.4*	0.0	·	-2.6
COc1ccc(NC(=O)/C(Cl)=C(/Cl)S(=O)Cc2ccccc2)cn1 (configuration not stated)	53.1*	-2.55	-57.8	6.8	0.4	-3.3
CCOC(=O)c1c(NC(=S)Nc2ccc(Cl)cc2)sc2c1CCN(C)C2	-13.5	1.14	98.3*	-6.2	·	-0.4
CCCCCCC(=O)Nc1c(O)c2ccccc2[nH]c1=O	-6.2	-0.62	-21.1	-1.4	6.6	1.8
CC(C(=O)N1CCN(C)CC1)N1C(=O)c2ccccc2C1=O (configuration not stated)	-0.7	0.33	-51.1	0.6	2.2	0.1
CCc1ccc(/C=C2\SC(=S)N(CCCC(=O)Nc3nccs3)C2=O)cc1	2.7	0.46	-14.2	2.4	·	-1.8
CC(Sc1nncn1C)C(=O)Nc1ccc(Cl)cn1 (configuration not stated)	1.5	1.02	-21.5	-11.3	·	4.9*

Source: PubChem (several laboratories)
